Screens: PubChem BioAssay, several laboratories
UBC13 inh: UBC13 polyubiquitin chain formation inhibitors, primary screen, biochemical, TR-FRET, uHTS; Ubiquitin-conjugating enzyme E2 N (Homo sapiens), P61088; inhibition, % at 20 µM; AID 485273, 2010; 330,000 tested, 0.47% active; in the data active = inhibition above about 45%, passing the limit was not always enough
MEKK3 PB1 HTS: modulators of MEKK3-MEK5 PB1 binding, primary screen, biochemical, wildtype MEKK3, multiplex bead flow cytometry, Alexa488-MEK5. bead-based flow cytometry, Alexa488-MEK5 binding to MEKK3; actives lie on both sides; 0 = blocked by unlabeled MEK5, 100 = vehicle. binding response (% of control), % at 10 µM. 290,000 tested, 1.4% active;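 active = binding response more than 3 SD above or below the average of its plate-row segment, actives on both sides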;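 also: Alexa488 bead fluorescence after subtracting the streptavidin-only scavenger bead signal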
Target sequence (Q99759 whole entry, looked up): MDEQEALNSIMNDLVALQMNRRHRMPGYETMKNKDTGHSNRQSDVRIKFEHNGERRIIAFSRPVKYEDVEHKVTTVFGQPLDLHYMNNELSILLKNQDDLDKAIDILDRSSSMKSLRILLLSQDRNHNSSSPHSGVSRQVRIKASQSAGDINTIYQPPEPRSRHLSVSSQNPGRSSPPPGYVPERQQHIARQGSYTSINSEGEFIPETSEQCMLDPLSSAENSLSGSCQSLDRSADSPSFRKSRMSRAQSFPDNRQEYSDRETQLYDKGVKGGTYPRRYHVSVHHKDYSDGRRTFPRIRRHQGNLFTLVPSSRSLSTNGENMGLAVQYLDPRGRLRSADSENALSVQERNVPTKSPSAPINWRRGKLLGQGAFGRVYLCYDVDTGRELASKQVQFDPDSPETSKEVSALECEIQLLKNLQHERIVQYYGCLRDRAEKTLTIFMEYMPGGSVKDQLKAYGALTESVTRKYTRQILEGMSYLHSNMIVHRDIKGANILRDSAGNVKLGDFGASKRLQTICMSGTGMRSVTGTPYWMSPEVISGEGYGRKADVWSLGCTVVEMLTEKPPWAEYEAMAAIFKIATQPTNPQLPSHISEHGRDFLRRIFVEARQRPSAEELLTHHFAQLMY
MEKK2 mut-MEK5: MEK5 binding signal on mutant MEKK2 PB1, primary screen, biochemical, multiplex bead flow cytometry, Alexa488-MEK5; Alexa488-MEK5 binding to MEKK2 mutant; percent response, % at 10 µM; 290,000 tested, 0.35% active; AID 1530, 2009; in the data active = percent response above about 24%, passing the limit was not always enough
Apaf-1 inh: inhibitors of human Apaf-1 apoptosome, primary screen, biochemical, DEVD-Rh110 fluorescence, uHTS. reconstituted apoptosome caspase-3 activity. inhibition, % at 20 µM. 330,000 tested, 0.71% active. AID 489030, 2010. Apoptotic protease-activating factor 1 (Homo sapiens), O14727; active = inhibition of at least 40% at 20 µM;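 also: plate controls were DMSO wells for no effect and DEVD-CHO caspase inhibitor wells for full effect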
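System: reconstituted apoptosome with Apaf-1, cytochrome c, caspase-9, procaspase-3, dATP; Signal: Rh110 fluorescence intensity; Schedule: 30 min compound preincubation, 50 min activation, room temperature; Reagent: cytochrome c trigger plus (Z-DEVD)2-Rh110 caspase-3 substrate.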
DSG3 Ab inh: inhibitors of pemphigus antibody binding to DSG3, primary screen, biochemical, bead-based, flow cytometry, scFv-GFP; Desmoglein-3 (Homo sapiens), P32926; DSG3-coupled beads, scFv-anti-DSG3-GFP binding; active compounds read low; binding (percent of control), % at 10 µM; 310,000 tested, 0.48% active;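 active = binding more than 3 SD below its plate's average and above zero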;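 also: hits lower antibody fragment binding to DSG3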
MEKK2wt PB1 HTS: modulators of MEK5 binding to wildtype MEKK2, primary screen, biochemical, multiplex bead flow cytometry, Alexa488-MEK5; binding response (% of control), % at 10 µM; AID 1531, 2009; Mitogen-activated protein kinase kinase kinase 2 (Homo sapiens), Q9Y2U5; 290,000 tested, 1.1% active; Alexa488-MEK5 binding to MEKK2 WT; actives lie on both sides; in the data active = binding response below about 67% or above about 130%
An asterisk follows results filed as active; [ ] = dose if it differs, or a comment. Rows were chosen to be rich in hits. Some 3.2% of all compounds tested hit in one or more screens of this group.

Results for CC(C(=O)NCCS(=O)(=O)c1ccc(Cl)cc1)S(=O)(=O)c1ccc(Cl)cc1 (stereo not drawn) ?
UBC13 inh: -6.3; MEKK3 PB1 HTS: 108.0; MEKK2 mut-MEK5: 2.0; Apaf-1 inh: -1.1; DSG3 Ab inh: 105.3; MEKK2wt PB1 HTS: 104.0

Results for Cc1cc(-c2ccc(N=Nc3c(S(=O)(=O)O)cc4cc(S(=O)(=O)O)cc(N)c4c3O)c(C)c2)ccc1N=Nc1c(S(=O)(=O)O)cc2cc(S(=O)(=O)O)cc(N)c2c1O ?
UBC13 inh: -18.6; Apaf-1 inh: 98.3*

What do the screens show for `COc1ccc2c(CCNC(=O)Nc3ccccc3)c[nH]c2c1`?
UBC13 inh: 41.6; MEKK3 PB1 HTS: 99.0; MEKK2 mut-MEK5: -5.0; Apaf-1 inh: 1.9; DSG3 Ab inh: 88.5; MEKK2wt PB1 HTS: 100.0

What do the screens show for `O=C(C(=O)N1CCCCC1)c1cn(CC(=O)N2CCCCCC2)c2ccccc12`?
UBC13 inh: 1.5; MEKK3 PB1 HTS: 93.0; MEKK2 mut-MEK5: -9.0; Apaf-1 inh: -4.4; MEKK2wt PB1 HTS: 77.0

How did CC1CCN(C(=O)CSc2nnc(Cn3c(=O)sc4ccccc43)n2C)CC1 do in these assays?
UBC13 inh: 7.7; MEKK3 PB1 HTS: 89.0; MEKK2 mut-MEK5: -1.0; Apaf-1 inh: 42.6*; DSG3 Ab inh: 106.2; MEKK2wt PB1 HTS: 94.0

How did Nc1cccc2c1nnn2C1OC(CO)C(O)C(O)C1O (stereo not drawn) do in these assays?
UBC13 inh: 4.4; MEKK3 PB1 HTS: 82.0; MEKK2 mut-MEK5: 0.0; Apaf-1 inh: 1.2; DSG3 Ab inh: 106.6; MEKK2wt PB1 HTS: 96.0

How did Cc1ccccc1NC(=O)Cc1nc(COC(=O)c2cccc([N+](=O)[O-])c2)cs1 do in these assays?
UBC13 inh: -1.1; MEKK3 PB1 HTS: 108.0; MEKK2 mut-MEK5: 9.0; Apaf-1 inh: 9.7; DSG3 Ab inh: 78.2*; MEKK2wt PB1 HTS: 107.0

What do the screens show for `O=C(CCNC(=O)c1ccccc1)N/N=C/c1ccc([N+](=O)[O-])cc1`?
UBC13 inh: -4.2; MEKK3 PB1 HTS: 104.0; MEKK2 mut-MEK5: -1.0; Apaf-1 inh: -14.3; DSG3 Ab inh: 89.7; MEKK2wt PB1 HTS: 102.0

Results for O=C(c1cccs1)[C@@H]1[C@@H]2C(=O)N(Cc3ccc4c(c3)OCO4)C(=O)[C@@H]2C2c3ccccc3C=CN21 (stereo partly drawn) ?
UBC13 inh: -11.4; Apaf-1 inh: 81.9*

How did Cc1ccc2[nH]c(=O)c(CN(CCCN3CCOCC3)C(=O)NC3CCCCC3)cc2c1 do in these assays?
UBC13 inh: -8.9; MEKK3 PB1 HTS: 100.0; MEKK2 mut-MEK5: -4.0; Apaf-1 inh: 5.9; DSG3 Ab inh: 93.5*; MEKK2wt PB1 HTS: 98.0

How did CCOC(=O)c1c(S(=O)(=O)N(C)Cc2ccco2)c(C)n(C)c1C do in these assays?
UBC13 inh: -3.5; MEKK3 PB1 HTS: 30.0*[inhibitor]; MEKK2 mut-MEK5: -53.0; Apaf-1 inh: -2.2; MEKK2wt PB1 HTS: 43.0*[inhibitor]

What do the screens show for `COc1cc2c(cc1OC)C(C)N(C(=O)Cn1ncc3c1-c1ccccc1OC3)CC2` (stereo not drawn)?
UBC13 inh: 3.5; MEKK3 PB1 HTS: 108.0; MEKK2 mut-MEK5: 2.0; Apaf-1 inh: -8.0; DSG3 Ab inh: 89.2*; MEKK2wt PB1 HTS: 106.0

Results for CCOc1ccc2nc(N3CCCC(C(=O)NCCCN4CC(C)CC(C)C4)C3)sc2c1 (stereo not drawn) ?
UBC13 inh: 18.2; MEKK3 PB1 HTS: 107.0; MEKK2 mut-MEK5: 16.0; Apaf-1 inh: 19.5; DSG3 Ab inh: 104.8; MEKK2wt PB1 HTS: 142.0*

Results for Cc1cc(=O)n(Nc2ccccc2)c(O)c1C#N ?
DSG3 Ab inh: 64.4*

How did Cc1ccc(C2C3=C(CC(C)(C)CC3=O)NC3=C2C(=O)c2ccccc23)cc1 (stereo not drawn) do in these assays?
UBC13 inh: -8.4; MEKK3 PB1 HTS: 97.0; MEKK2 mut-MEK5: -3.0; Apaf-1 inh: 7.3; DSG3 Ab inh: 122.8; MEKK2wt PB1 HTS: 95.0

How did COc1ccc(C2/C(=C(\O)c3ccc4c(c3)OCCO4)C(=O)C(=O)N2CCCn2ccnc2)cc1 (stereo not drawn) do in these assays?
UBC13 inh: -27.0; MEKK3 PB1 HTS: 94.0; MEKK2 mut-MEK5: -2.0; Apaf-1 inh: 27.4; DSG3 Ab inh: 98.8; MEKK2wt PB1 HTS: 95.0

What do the screens show for `CCOC(=O)c1ccc2ncc(C(=O)OCC)c(NCc3ccco3)c2c1`?
UBC13 inh: 7.0; MEKK3 PB1 HTS: 109.0; MEKK2 mut-MEK5: 14.0; Apaf-1 inh: 17.4; DSG3 Ab inh: 46.6*; MEKK2wt PB1 HTS: 109.0

How did CCCN(C(=O)c1cc(-c2ccco2)nc2ccccc12)c1c(N)n(Cc2ccccc2)c(=O)[nH]c1=O do in these assays?
UBC13 inh: -9.1; Apaf-1 inh: 6.2; DSG3 Ab inh: 86.6*

Results for NC(=O)Cc1ccc(C(=O)c2ccccc2F)s1 ?
UBC13 inh: 4.8; MEKK3 PB1 HTS: 119.0; MEKK2 mut-MEK5: -1.0; Apaf-1 inh: -0.6; DSG3 Ab inh: 106.5; MEKK2wt PB1 HTS: 108.0

How did CCO/C(=C/c1sc2ccc(OC)cc2[n+]1CCCS(=O)(=O)[O-])CC do in these assays?
UBC13 inh: 1.0; MEKK3 PB1 HTS: 98.0; MEKK2 mut-MEK5: 1.0; Apaf-1 inh: 9.3; MEKK2wt PB1 HTS: 99.0

What do the screens show for `CC1CCCC(NC(=O)CSc2ccc(F)cc2)C1C` (stereo not drawn)?
UBC13 inh: -5.1; MEKK3 PB1 HTS: 88.0; MEKK2 mut-MEK5: -1.0; Apaf-1 inh: -1.7; DSG3 Ab inh: 100.5; MEKK2wt PB1 HTS: 91.0

How did CC(=O)Nc1cccc(-c2csc(Nc3ccccn3)n2)c1 do in these assays?
UBC13 inh: 1.8; MEKK3 PB1 HTS: 105.0; MEKK2 mut-MEK5: 4.0; Apaf-1 inh: -11.1; DSG3 Ab inh: 70.0*; MEKK2wt PB1 HTS: 104.0

Results for O=S(=O)(NCc1ccc(F)cc1)c1cccc(S(=O)(=O)N2CCOCC2)c1 ?
UBC13 inh: 4.1; MEKK3 PB1 HTS: 100.0; MEKK2 mut-MEK5: 3.0; Apaf-1 inh: -10.2; DSG3 Ab inh: 103.3; MEKK2wt PB1 HTS: 102.0

Results for CSc1ccc(CCNC(=O)C2CCCN(S(=O)(=O)N3CCOCC3)C2)cc1 (stereo not drawn) ?
UBC13 inh: -2.4; MEKK3 PB1 HTS: 89.0; MEKK2 mut-MEK5: -10.0; Apaf-1 inh: -0.9; DSG3 Ab inh: 76.9*; MEKK2wt PB1 HTS: 96.0

Results for CC(=O)N1CCN(C(=O)c2cccc(S(=O)(=O)N3CCN(c4ccc(F)cc4)CC3)c2)CC1 ?
UBC13 inh: 6.0; Apaf-1 inh: 0.2; DSG3 Ab inh: 96.5

Results for COc1ccc(CCN(C)C(=O)c2c(C)nn(CC(C)C)c2Cl)cc1OC ?
UBC13 inh: 10.0; MEKK3 PB1 HTS: 55.0*[inhibitor]; MEKK2 mut-MEK5: -39.0; Apaf-1 inh: 16.2; DSG3 Ab inh: 100.8; MEKK2wt PB1 HTS: 44.0*[inhibitor]

How did COc1ccccc1NC(=S)NN=C(C)c1ccccn1 do in these assays?
DSG3 Ab inh: -0.8*

Results for COc1ccc(-c2noc(CCC(=O)N3CCN(c4ccccc4Br)CC3)n2)cc1 ?
Apaf-1 inh: 22.9; DSG3 Ab inh: 104.0
